In ChEMBL document CHEMBL1138232, “Optimization of naphthalimide-imidazoacridone with potent antitumor activity leading to clinical candidate (HKH40A, RTA 502)” (J Med Chem, 2007):

Legend:
[1] = Growth inhibition of human Hep3B cells after 5 days by MTT assay; type: functional, Hep 3B2; conditions: 120 h; for CC50: read-out: LC50 (the source's name)
Outline: (§1)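 MTT assay after 5 day continuous exposure. GI50, TGI and LC50 calculated from the MTT data. Means ± SD of at least three independent experiments; coefficients of variation 10-20%. Compounds used as tri(methanesulfonate) salts.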

[2] = system: HCT-116; experiment: Growth inhibition of human HCT116 cells after 5 days by MTT assay; type: functional; conditions: HCT-116, 120 h; outline: as §1
[3] = system: HT-29; experiment: Growth inhibition of human HT29 cells after 5 days by MTT assay; type: functional; conditions: HT-29, 120 h; for CC50: read-out: LC50 (the source's name); outline: as §1
[4] = system: ASPC1; experiment: Antitumor activity against p53 null human ASPC1 cells; type: functional, cell-based
[5] = system: HCT-116; experiment: Antitumor activity against human HCT116 cells expressing wild type p53; type: functional; conditions: read-out: LC50 (the source's name)
Outline: (§2)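 Compounds tested as tri(methanesulfonate) salts, soluble in water and dilute buffers. Human tumour cells carrying wild-type or mutated p53 were exposed for 5 days, and viability was read by MTT assay. GI50, TGI and LC50 were calculated from the MTT data. Values are means ± SD of at least three independent experiments, with coefficients of variation of 10–20%.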

[6] = system: HCT-116; experiment: Cell cycle arrest in HCT116 cells assessed as accumulation at G1 phase at 50 nM after 72 hrs; type: functional, Homo sapiens
Outline: (§3)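 HCT116 cells exposed to 50 nM drug for 72 h, then cell-cycle distribution analysed. Sub-G1, G1, S and G2/M fractions reported as percent of cells, with untreated control cells for comparison.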

[7] = system: COLO 205; experiment: Antitumor activity against human Colo205 cells expressing mutated p53; type: functional, cell-based; outline: as §2
[8] = system: RKO; experiment: Antitumor activity against human RKO cells expressing wild type p53; type: functional; conditions: read-out: LC50 (the source's name); outline: as §2
[9] = system: HCT-116; experiment: Cell cycle arrest in HCT116 cells assessed as accumulation at G2/M phase at 50 nM after 72 hrs; type: functional, Homo sapiens; outline: as §3
[10] = Antitumor activity against human 10.05 cells expressing mutated p53; type: functional, cell-based; outline: as §2
[11] = system: HT-29; experiment: Antitumor activity against HT29 cells expressing mutated p53; type: functional, cell-based; conditions: Homo sapiens; outline: as §2
[12] = system: PC-3; experiment: Antitumor activity against PC3 cells expressing mutated p53; type: functional, cell-based; conditions: Homo sapiens; outline: as §2
[13] = system: HCT-116; experiment: Cell cycle arrest in HCT116 cells assessed as accumulation at Sub G1 phase at 50 nM after 72 hrs; type: functional, Homo sapiens; outline: as §3
[14] = system: HCT-116; experiment: Cell cycle arrest in HCT116 cells assessed as accumulation at S phase at 50 nM after 72 hrs; type: functional, Homo sapiens; outline: as §3
[15] = system: MIA PaCa-2; experiment: Inhibition of tumor growth in PaCa2 cells xenografted nu/nu mouse at 80 mg/kg; type: functional, Homo sapiens; conditions: read-out: TGI
Outline: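 PaCa-2 tumour fragments implanted on the flank of nu/nu mice, 10 per group. Intraperitoneal treatment, Q3Dx4, started 12 days post-inoculation at 80 mm3 tumour volume. Tumour growth inhibition measured.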

O=C1c2cccc3cccc(c23)C(=O)N1CCCN1CCN(CCCNc2ccc3ncn4c5ccccc5c(=O)c2c34)CC1
GI50 [1]: 22 nM
CC50 [1]: 1000 nM
GI50 [2]: 15 nM
LC50 [2]: 1000 nM
GI50 [3]: 11 nM
CC50 [3]: 1000 nM

COc1ccc2c(c1)c(=O)c1c(NCCCN3CCN(CCCN4C(=O)c5cccc6cccc(c56)C4=O)CC3)ccc3ncn2c31
GI50 [1]: 3.5 nM
CC50 [1]: 330 nM
GI50 [2]: 3.5 nM
LC50 [2]: 70 nM
GI50 [3]: 3 nM
CC50 [3]: 1000 nM

Nc1cc2c3c(cccc3c1)C(=O)N(CCCN1CCN(CCCNc3ccc4ncn5c6ccc(F)cc6c(=O)c3c45)CC1)C2=O
GI50 [2]: 2.2 nM
LC50 [2]: 80 nM
GI50 [3]: 8 nM
CC50 [3]: 750 nM

O=C1c2cccc3cc([N+](=O)[O-])cc(c23)C(=O)N1CCCN1CCN(CCCNc2ccc3ncn4c5ccccc5c(=O)c2c34)CC1
IC50 [4]: 350 nM
CC50 [5]: 40 nM
GI50 [1]: 4 nM
CC50 [1]: 380 nM
Activity [6]: 37.9%
IC50 [7]: 500 nM
CC50 [8]: 40 nM
Activity [9]: 45%
IC50 [10]: 300 nM
IC50 [11]: 550 nM
GI50 [2]: 1 nM
LC50 [2]: 40 nM
IC50 [12]: > 1000 nM
GI50 [3]: 2 nM
CC50 [3]: 550 nM
Activity [13]: 15.5%
Activity [14]: 1.3%

O=C1c2cccc3cc([N+](=O)[O-])cc(c23)C(=O)N1CCCN1CCN(CCCNc2ccc3ncn4c5ccc(F)cc5c(=O)c2c34)CC1
GI50 [1]: 4 nM
CC50 [1]: 400 nM
GI50 [2]: 1 nM
LC50 [2]: 40 nM
GI50 [3]: 2 nM
CC50 [3]: 600 nM

Cc1ccc2c(c1)c(=O)c1c(NCCCN3CCN(CCCN4C(=O)c5cccc6cc([N+](=O)[O-])cc(c56)C4=O)CC3)ccc3ncn2c31
GI50 [2]: 3.5 nM
LC50 [2]: 30 nM

Cc1cccc2c1c(=O)c1c(NCCCN3CCN(CCCN4C(=O)c5cccc6cc([N+](=O)[O-])cc(c56)C4=O)CC3)ccc3ncn2c31
GI50 [2]: 3 nM
LC50 [2]: 30 nM

O=C1c2cccc3c([N+](=O)[O-])ccc(c23)C(=O)N1CCCN1CCN(CCCNc2ccc3ncn4c5ccccc5c(=O)c2c34)CC1
GI50 [1]: 18 nM
CC50 [1]: 1000 nM
GI50 [2]: 5.5 nM
LC50 [2]: > 1000 nM
GI50 [3]: 15 nM
CC50 [3]: 1000 nM

COc1ccc2c(c1)c(=O)c1c(NCCCN3CCN(CCCN4C(=O)c5cccc6c([N+](=O)[O-])ccc(c56)C4=O)CC3)ccc3ncn2c31
GI50 [1]: 5 nM
CC50 [1]: 800 nM
GI50 [2]: 3 nM
LC50 [2]: 350 nM
GI50 [3]: 4 nM
CC50 [3]: 1000 nM

Nc1ccn([C@@H]2O[C@H](CO)[C@@H](O)C2(F)F)c(=O)n1 [GEMCITABINE]
inhibition in vivo at 80 mg/kg [15]: 85.3%
